Laboratory results published in ChEMBL document CHEMBL4052804, “Design and synthesis of piperazine acetate podophyllotoxin ester derivatives targeting tubulin depolymerization as new anticancer agents” (Bioorg Med Chem Lett, 2017).
Activity calls are given as the source filed them. The calls are words filed in the database; no cut-off is given here.

What was measured:
[1] = tested on: A549; assay: Cytotoxicity against human A549 cells after 24 hrs by MTT assay; type: functional, cell-based; conditions: A549, 24 h
In short: (§1)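 In vitro antiproliferative screen by MTT assay against human MCF-7 breast, HeLa cervical, A549 lung adenocarcinoma and HepG-2 hepatoma cells. Output is the IC50.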

[2] = tested on: HeLa; assay: Cytotoxicity against human HeLa cells after 24 hrs by MTT assay; type: functional, cell-based; in short: as §1
[3] = tested on: MCF7; assay: Cytotoxicity against human MCF7 cells after 24 hrs by MTT assay; type: functional, cell-based; conditions: MCF7, 24 h; in short: as §1
[4] = tested on: L02; assay: Cytotoxicity against human L02 cells after 24 hrs by MTT assay; type: cell-based; conditions: L02, 24 h
In short: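 Normal human liver L02 cells were tested at multiple concentrations in an MTT assay. Output is the median cytotoxic concentration (CC50).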

[5] = tested on: MCF7; assay: Cell cycle arrest in human MCF7 cells assessed as accumulation at G1 phase at 0.3 uM after 12 hrs by propidium iodide staining based flow cytometric method (reference value: 58.69 to 62.23%); type: functional
[6] = tested on: MCF7; assay: Cell cycle arrest in human MCF7 cells assessed as accumulation at S phase at 0.3 uM after 12 hrs by propidium iodide staining based flow cytometric method (reference value: 27.63 to 32.34%); type: functional
[7] = tested on: MCF7; assay: Cell cycle arrest in human MCF7 cells assessed as accumulation at G1 phase at 0.6 uM after 12 hrs by propidium iodide staining based flow cytometric method (reference value: 58.69 to 62.23%); type: functional
[8] = tested on: MCF7; assay: Cell cycle arrest in human MCF7 cells assessed as accumulation at G1 phase at 0.9 uM after 12 hrs by propidium iodide staining based flow cytometric method (reference value: 58.69 to 62.23%); type: functional
[9] = tested on: MCF7; assay: Cell cycle arrest in human MCF7 cells assessed as accumulation at S phase at 0.9 uM after 12 hrs by propidium iodide staining based flow cytometric method (reference value: 27.63 to 32.34%); type: functional
[10] = tested on: MCF7; assay: Cell cycle arrest in human MCF7 cells assessed as accumulation at G2/M phase at 0.9 uM after 12 hrs by propidium iodide staining based flow cytometric method (reference value: 5.43 to 13.68%); type: functional
[11] = tested on: MCF7; assay: Cell cycle arrest in human MCF7 cells assessed as accumulation at G1 phase at 0.6 uM after 4 hrs by propidium iodide staining based flow cytometric method (reference value: 60.19 to 60.87%); type: functional
[12] = tested on: MCF7; assay: Cell cycle arrest in human MCF7 cells assessed as accumulation at S phase at 0.6 uM after 4 hrs by propidium iodide staining based flow cytometric method (reference value: 29.55 to 32.22%); type: functional
[13] = tested on: MCF7; assay: Cell cycle arrest in human MCF7 cells assessed as accumulation at G2/M phase at 0.6 uM after 4 hrs by propidium iodide staining based flow cytometric method (reference value: 7.59 to 9.58%); type: functional
[14] = tested on: MCF7; assay: Cell cycle arrest in human MCF7 cells assessed as accumulation at G1 phase at 0.6 uM after 8 hrs by propidium iodide staining based flow cytometric method (reference value: 60.19 to 60.87%); type: functional
[15] = tested on: MCF7; assay: Cell cycle arrest in human MCF7 cells assessed as accumulation at G2/M phase at 0.6 uM after 8 hrs by propidium iodide staining based flow cytometric method (reference value: 7.59 to 9.58%); type: functional
[16] = tested on: MCF7; assay: Cell cycle arrest in human MCF7 cells assessed as accumulation at G1 phase at 0.6 uM after 16 hrs by propidium iodide staining based flow cytometric method (reference value: 60.19 to 60.87%); type: functional
[17] = tested on: MCF7; assay: Cell cycle arrest in human MCF7 cells assessed as accumulation at G2/M phase at 0.6 uM after 16 hrs by propidium iodide staining based flow cytometric method (reference value: 7.59 to 9.58%); type: functional
[18] = tested on: MCF7; assay: Induction of apoptosis in human MCF7 cells assessed as viable cells at 2 uM after 24 hrs by Annexin-V-FITC/propidium iodide staining based flow cytometric method (reference value: 91.6 to 92.7%); type: functional; conditions: MCF7, 24 h, read-out: Activity
[19] = tested on: MCF7; assay: Induction of apoptosis in human MCF7 cells assessed as early apoptotic cells at 2 uM after 24 hrs by Annexin-V-FITC/propidium iodide staining based flow cytometric method (reference value: 2.36 to 2.86%); type: functional
[20] = tested on: MCF7; assay: Induction of apoptosis in human MCF7 cells assessed as late apoptotic cells at 2 uM after 24 hrs by Annexin-V-FITC/propidium iodide staining based flow cytometric method (reference value: 2 to 3.7%); type: functional
[21] = tested on: MCF7; assay: Induction of apoptosis in human MCF7 cells assessed as viable cells at 4 uM after 24 hrs by Annexin-V-FITC/propidium iodide staining based flow cytometric method (reference value: 91.6 to 92.7%); type: functional; conditions: MCF7, 24 h, read-out: Activity
[22] = tested on: MCF7; assay: Induction of apoptosis in human MCF7 cells assessed as early apoptotic cells at 4 uM after 24 hrs by Annexin-V-FITC/propidium iodide staining based flow cytometric method (reference value: 2.36 to 2.86%); type: functional
[23] = tested on: MCF7; assay: Induction of apoptosis in human MCF7 cells assessed as necrotic cells at 4 uM after 24 hrs by Annexin-V-FITC/propidium iodide staining based flow cytometric method (reference value: 2.35 to 2.49%); type: functional
[24] = tested on: MCF7; assay: Induction of apoptosis in human MCF7 cells assessed as early apoptotic cells at 8 uM after 24 hrs by Annexin-V-FITC/propidium iodide staining based flow cytometric method (reference value: 2.36 to 2.86%); type: functional
[25] = tested on: MCF7; assay: Induction of apoptosis in human MCF7 cells assessed as late apoptotic cells at 8 uM after 24 hrs by Annexin-V-FITC/propidium iodide staining based flow cytometric method (reference value: 2 to 3.7%); type: functional
[26] = tested on: MCF7; assay: Induction of apoptosis in human MCF7 cells assessed as necrotic cells at 8 uM after 24 hrs by Annexin-V-FITC/propidium iodide staining based flow cytometric method (reference value: 2.35 to 2.49%); type: functional
[27] = tested on: MCF7; assay: Induction of apoptosis in human MCF7 cells assessed as viable cells at 12 uM after 24 hrs by Annexin-V-FITC/propidium iodide staining based flow cytometric method (reference value: 91.6 to 92.7%); type: functional; conditions: MCF7, 24 h, read-out: Activity
[28] = tested on: MCF7; assay: Induction of apoptosis in human MCF7 cells assessed as early apoptotic cells at 12 uM after 24 hrs by Annexin-V-FITC/propidium iodide staining based flow cytometric method (reference value: 2.36 to 2.86%); type: functional
[29] = tested on: MCF7; assay: Induction of apoptosis in human MCF7 cells assessed as necrotic cells at 12 uM after 24 hrs by Annexin-V-FITC/propidium iodide staining based flow cytometric method (reference value: 2.35 to 2.49%); type: functional
[30] = tested on: MCF7; assay: Upregulation of CDK1 expression in human MCF7 cells at 0.5 to 2 uM after 24 hrs by Western blot analysis; type: functional, cell-based
[31] = tested on: MCF7; assay: Down regulation of cyclin B1 expression in human MCF7 cells at 0.5 to 2 uM after 24 hrs by Western blot analysis; type: functional, cell-based
[32] = tested on: MCF7; assay: Down regulation of cyclin D1 expression in human MCF7 cells at 0.5 to 2 uM after 24 hrs by Western blot analysis; type: functional, cell-based
[33] = species: Homo sapiens; assay: Induction of tubulin depolymerization in human MCF7 cells at 0.5 to 1 uM after 12 hrs by DAPI staining based confocal microscopic analysis; type: cell-based

COc1cc([C@@H]2c3cc4c(cc3[C@H](OC(=O)CN3CCN(c5ccc(Cl)c(Cl)c5)CC3)[C@H]3COC(=O)[C@H]23)OCO4)cc(OC)c1OC
IC50 [1]: 6.32 µM
IC50 [2]: 5.1 µM
IC50 [3]: 2.78 µM
IC50 [4]: > 100 µM
Activity [5]: 38.07%
Activity [6]: 24.21%
Activity [7]: 18.24 - 26.54%
Activity [8]: 8.32%
Activity [9]: 10.65%
Activity [10]: 81.03%
Activity [11]: 46.58%
Activity [12]: 23.99%
Activity [13]: 29.43%
Activity [14]: 29.54%
Activity [15]: 44.13%
Activity [16]: 8.51%
Activity [17]: 85.57%
viability at 2 µM [18]: 81.2%
Activity [19]: 10.1%
Activity [20]: 6.11%
viability at 4 µM [21]: 72.4%
Activity [22]: 11.4%
Activity [23]: 5.64%
Activity [24]: 14.7%
Activity [25]: 14%
Activity [26]: 3.45%
viability at 12 µM [27]: 55.2%
Activity [28]: 17.5%
Activity [29]: 6.91%
Activity [30]: Active
Activity [31]: Active
Activity [32]: Active
Activity [33]: Active
